Measured values taken from ChEMBL document CHEMBL3399974, “Discovery and SAR of novel series of imidazopyrimidinones and dihydroimidazopyrimidinones as positive allosteric modulators of the metabotropic glutamate receptor 5 (mGlu5)” (Bioorg Med Chem Lett, 2015).

Key:
[1] = target: Metabotropic glutamate receptor 5 (Rattus norvegicus) (UniProt P31424); test: Positive allosteric modulation at rat mGluR5 expressed in HEK293 cells assessed as amplitude of response at 30 uM by calcium mobilization assay relative to glutamate; format: functional, cell-based
Summary of the method: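 HEK293 cells stably expressing rat mGlu5 were used in a calcium mobilization assay. Test compound was given at 30 µM, and response amplitude is expressed as percent of the maximal response to 100 µM glutamate. Values are the average of three or more independent determinations.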

[2] = target: T1, Metabotropic glutamate receptor 5 (Rattus norvegicus, UniProt P31424); test: Positive allosteric modulation at rat mGluR5 expressed in HEK293 cells by calcium mobilization assay; format: functional, cell-based
Summary of the method: (§1)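 HEK293 cells stably expressing rat mGlu5 were run in a 'triple add' calcium mobilization assay that detects agonism, PAM and NAM activity together. Response amplitude was expressed as % of the maximal response to 100 µM glutamate. Values are the mean of three or more independent determinations.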

[3] = Drug metabolism in human liver microsomes assessed as compound metabolized at 1 uM after 15 mins; format: ADME; details: read-out: Drug metabolism
Summary of the method: (§2)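 Test compound at 1 µM was incubated for 15 min with liver microsomes (human for HLM, rat for RLM). Read-out was % of compound metabolized.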

[4] = Drug metabolism in rat liver microsomes assessed as compound metabolized at 1 uM after 15 mins; format: ADME; details: read-out: Drug metabolism; summary of the method: as §2
[5] = target: T1, Metabotropic glutamate receptor 5; test: Negative allosteric modulation at rat mGluR5 expressed in HEK293 cells by calcium mobilization assay; format: functional, cell-based; details: read-out: pIC50 (converted); summary of the method: as §1
[6] = target: Metabotropic glutamate receptor 5 (Rattus norvegicus) (UniProt P31424); test: Negative allosteric modulation at rat mGluR5 expressed in HEK293 cells by calcium mobilization assay relative to glutamate; details: 30 uM
[7] = target: Metabotropic glutamate receptor 6 (Homo sapiens, UniProt O15303); test: Positive allosteric modulation at mGluR6 (unknown origin)
[8] = Plasma protein binding in rat; format: ADME, cell-free
[9] = Plasma protein binding in human; format: ADME, cell-free
[10] = target: Metabotropic glutamate receptor 8 (Homo sapiens, UniProt O00222); test: Positive allosteric modulation at mGluR8 (unknown origin)
[11] = target: Metabotropic glutamate receptor 1 (Homo sapiens, UniProt Q13255); test: Positive allosteric modulation at mGluR1 (unknown origin)
[12] = target: Metabotropic glutamate receptor 7 (Homo sapiens, UniProt Q14831); test: Positive allosteric modulation at mGluR7 (unknown origin)
[13] = target: Metabotropic glutamate receptor 3 (Homo sapiens, UniProt Q14832); test: Negative allosteric modulation at mGluR3 (unknown origin)
[14] = target: Metabotropic glutamate receptor 2 (Homo sapiens, UniProt Q14416); test: Positive allosteric modulation at mGluR2 (unknown origin)
[15] = target: Metabotropic glutamate receptor 4 (Homo sapiens, UniProt Q14833); test: Positive allosteric modulation at mGluR4 (unknown origin)
Chain of Metabotropic glutamate receptor 4 (Q14833 whole entry): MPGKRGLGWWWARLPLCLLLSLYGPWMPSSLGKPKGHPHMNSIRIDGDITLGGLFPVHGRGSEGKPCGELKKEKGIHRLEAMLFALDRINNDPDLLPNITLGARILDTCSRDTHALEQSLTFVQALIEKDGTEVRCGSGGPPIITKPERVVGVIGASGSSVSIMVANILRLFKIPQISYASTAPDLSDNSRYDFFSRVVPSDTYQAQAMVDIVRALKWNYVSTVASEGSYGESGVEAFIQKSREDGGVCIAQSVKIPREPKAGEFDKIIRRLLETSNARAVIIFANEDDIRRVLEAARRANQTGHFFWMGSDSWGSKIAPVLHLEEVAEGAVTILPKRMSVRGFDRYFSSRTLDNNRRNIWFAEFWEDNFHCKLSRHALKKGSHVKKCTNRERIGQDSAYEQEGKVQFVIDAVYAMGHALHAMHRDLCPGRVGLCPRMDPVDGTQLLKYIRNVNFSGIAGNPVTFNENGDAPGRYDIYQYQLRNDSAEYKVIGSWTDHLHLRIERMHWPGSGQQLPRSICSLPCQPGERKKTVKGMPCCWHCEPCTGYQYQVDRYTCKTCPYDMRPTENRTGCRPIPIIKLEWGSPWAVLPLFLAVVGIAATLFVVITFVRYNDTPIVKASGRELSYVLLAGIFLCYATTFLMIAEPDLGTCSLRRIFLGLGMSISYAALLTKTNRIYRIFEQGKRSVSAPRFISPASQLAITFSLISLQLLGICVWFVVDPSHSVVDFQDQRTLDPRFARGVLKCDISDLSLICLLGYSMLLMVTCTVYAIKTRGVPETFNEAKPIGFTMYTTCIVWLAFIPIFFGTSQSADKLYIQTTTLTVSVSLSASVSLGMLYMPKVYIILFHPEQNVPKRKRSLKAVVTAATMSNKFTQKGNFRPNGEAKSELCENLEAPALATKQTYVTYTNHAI

Chain of Metabotropic glutamate receptor 5 (Rattus norvegicus) (P31424 21-1203 limits assumed): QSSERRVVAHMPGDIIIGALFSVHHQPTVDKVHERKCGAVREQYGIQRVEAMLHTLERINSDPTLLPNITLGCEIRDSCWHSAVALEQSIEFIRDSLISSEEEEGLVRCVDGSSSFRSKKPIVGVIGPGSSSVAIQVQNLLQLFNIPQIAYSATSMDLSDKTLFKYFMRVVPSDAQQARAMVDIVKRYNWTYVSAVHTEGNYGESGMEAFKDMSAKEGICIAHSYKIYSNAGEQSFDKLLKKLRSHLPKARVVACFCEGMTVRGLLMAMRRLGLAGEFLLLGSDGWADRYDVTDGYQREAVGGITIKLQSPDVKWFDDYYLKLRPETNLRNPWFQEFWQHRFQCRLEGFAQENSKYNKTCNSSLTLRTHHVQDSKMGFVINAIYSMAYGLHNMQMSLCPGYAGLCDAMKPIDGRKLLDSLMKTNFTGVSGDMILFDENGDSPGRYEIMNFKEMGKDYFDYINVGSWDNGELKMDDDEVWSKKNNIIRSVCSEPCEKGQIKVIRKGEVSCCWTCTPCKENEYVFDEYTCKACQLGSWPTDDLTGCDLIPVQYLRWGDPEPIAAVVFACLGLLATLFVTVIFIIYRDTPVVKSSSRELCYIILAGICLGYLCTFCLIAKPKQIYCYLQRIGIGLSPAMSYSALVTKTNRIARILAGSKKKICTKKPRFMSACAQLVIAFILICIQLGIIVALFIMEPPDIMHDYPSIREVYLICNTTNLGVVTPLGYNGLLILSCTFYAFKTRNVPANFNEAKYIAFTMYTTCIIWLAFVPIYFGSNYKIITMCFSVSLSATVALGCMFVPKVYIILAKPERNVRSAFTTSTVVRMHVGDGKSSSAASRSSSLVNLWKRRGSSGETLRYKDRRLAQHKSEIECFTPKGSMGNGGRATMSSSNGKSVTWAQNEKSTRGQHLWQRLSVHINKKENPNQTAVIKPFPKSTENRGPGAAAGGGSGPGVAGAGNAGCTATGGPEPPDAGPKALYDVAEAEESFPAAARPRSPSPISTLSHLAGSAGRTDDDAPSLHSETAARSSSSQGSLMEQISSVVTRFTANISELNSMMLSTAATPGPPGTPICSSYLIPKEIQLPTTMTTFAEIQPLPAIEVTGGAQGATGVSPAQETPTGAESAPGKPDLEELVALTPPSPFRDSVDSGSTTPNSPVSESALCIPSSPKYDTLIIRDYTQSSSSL
T1 sequence (P31424 whole entry): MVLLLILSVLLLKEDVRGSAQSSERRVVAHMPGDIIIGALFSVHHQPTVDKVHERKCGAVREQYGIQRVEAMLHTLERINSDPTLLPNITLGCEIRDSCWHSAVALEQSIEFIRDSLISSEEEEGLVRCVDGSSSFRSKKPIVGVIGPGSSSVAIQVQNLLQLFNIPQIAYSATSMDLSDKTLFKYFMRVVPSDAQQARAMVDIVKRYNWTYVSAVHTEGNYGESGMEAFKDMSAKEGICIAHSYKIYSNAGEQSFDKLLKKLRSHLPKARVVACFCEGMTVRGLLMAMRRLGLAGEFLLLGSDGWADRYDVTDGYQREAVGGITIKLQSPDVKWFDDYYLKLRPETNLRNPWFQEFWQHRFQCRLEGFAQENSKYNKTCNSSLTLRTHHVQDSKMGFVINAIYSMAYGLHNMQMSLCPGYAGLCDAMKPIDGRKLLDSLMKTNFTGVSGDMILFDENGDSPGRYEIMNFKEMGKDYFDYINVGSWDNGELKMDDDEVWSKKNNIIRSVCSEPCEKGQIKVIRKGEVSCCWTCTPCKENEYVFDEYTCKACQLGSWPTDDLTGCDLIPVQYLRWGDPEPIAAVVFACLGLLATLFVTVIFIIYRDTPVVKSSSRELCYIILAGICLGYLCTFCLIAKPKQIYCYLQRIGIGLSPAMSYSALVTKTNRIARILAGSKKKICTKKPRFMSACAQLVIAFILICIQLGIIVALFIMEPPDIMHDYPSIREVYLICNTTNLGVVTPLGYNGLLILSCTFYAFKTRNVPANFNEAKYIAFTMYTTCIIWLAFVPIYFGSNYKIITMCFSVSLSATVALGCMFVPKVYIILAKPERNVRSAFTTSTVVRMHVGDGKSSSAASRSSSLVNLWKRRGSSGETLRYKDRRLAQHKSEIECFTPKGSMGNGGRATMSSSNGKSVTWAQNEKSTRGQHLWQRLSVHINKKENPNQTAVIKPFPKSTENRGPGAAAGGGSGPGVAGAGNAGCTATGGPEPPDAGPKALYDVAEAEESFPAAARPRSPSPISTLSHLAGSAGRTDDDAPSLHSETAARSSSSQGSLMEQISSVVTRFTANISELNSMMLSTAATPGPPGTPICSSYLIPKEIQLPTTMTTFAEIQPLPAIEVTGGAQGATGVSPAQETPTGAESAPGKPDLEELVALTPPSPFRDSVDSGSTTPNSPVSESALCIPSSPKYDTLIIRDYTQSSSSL
Chain of Metabotropic glutamate receptor 7 (Q14831 whole entry): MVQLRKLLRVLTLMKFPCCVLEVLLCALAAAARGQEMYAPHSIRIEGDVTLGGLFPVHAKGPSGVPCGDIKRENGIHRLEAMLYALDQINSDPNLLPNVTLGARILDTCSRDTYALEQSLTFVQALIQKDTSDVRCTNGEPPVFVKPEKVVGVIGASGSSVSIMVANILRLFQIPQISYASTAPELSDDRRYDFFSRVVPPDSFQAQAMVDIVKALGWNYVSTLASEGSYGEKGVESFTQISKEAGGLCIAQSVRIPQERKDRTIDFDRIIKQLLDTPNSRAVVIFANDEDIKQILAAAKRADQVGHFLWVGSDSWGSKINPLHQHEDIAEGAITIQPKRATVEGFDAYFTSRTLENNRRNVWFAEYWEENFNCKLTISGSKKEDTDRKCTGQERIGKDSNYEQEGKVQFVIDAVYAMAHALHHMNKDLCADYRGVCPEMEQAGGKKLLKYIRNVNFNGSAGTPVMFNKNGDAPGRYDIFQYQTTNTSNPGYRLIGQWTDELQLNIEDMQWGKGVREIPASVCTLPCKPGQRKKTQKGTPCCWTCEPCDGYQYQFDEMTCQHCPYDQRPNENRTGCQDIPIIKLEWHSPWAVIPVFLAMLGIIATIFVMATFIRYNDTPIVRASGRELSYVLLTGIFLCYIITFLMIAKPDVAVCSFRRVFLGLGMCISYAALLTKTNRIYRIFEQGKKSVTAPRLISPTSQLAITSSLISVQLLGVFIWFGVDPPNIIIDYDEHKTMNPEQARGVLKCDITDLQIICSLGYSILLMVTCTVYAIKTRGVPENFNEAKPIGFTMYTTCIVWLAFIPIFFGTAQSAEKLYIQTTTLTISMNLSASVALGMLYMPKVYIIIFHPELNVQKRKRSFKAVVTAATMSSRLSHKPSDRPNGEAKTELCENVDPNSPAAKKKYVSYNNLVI
Chain of Metabotropic glutamate receptor 8 (O00222 whole entry): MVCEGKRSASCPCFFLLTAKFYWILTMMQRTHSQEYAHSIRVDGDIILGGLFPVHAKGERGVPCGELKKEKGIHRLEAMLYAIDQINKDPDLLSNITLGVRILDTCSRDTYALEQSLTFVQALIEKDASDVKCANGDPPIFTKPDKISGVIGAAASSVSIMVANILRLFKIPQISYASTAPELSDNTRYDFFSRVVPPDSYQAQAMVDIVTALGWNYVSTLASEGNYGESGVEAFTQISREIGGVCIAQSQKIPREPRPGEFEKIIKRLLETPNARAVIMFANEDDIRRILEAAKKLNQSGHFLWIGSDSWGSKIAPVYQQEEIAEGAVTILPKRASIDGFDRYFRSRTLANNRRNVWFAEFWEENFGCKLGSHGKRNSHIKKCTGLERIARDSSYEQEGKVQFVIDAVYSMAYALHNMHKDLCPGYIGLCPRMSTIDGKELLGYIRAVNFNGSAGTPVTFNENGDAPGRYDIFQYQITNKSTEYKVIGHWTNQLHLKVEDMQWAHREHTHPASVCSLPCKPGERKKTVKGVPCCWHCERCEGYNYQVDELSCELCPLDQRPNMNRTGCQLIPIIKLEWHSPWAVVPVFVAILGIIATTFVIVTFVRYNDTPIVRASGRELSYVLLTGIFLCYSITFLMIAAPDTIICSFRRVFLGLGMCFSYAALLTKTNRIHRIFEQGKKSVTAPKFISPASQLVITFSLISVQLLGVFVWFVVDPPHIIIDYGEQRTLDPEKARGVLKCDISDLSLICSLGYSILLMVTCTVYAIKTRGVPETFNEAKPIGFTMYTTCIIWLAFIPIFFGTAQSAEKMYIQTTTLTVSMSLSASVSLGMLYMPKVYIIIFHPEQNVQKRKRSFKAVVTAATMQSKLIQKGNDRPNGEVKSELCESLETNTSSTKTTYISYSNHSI

## O=c1n(Cc2ccccc2)ccc2nc(COc3ccccc3)cn12
[1]
  Emax: 93%
[2]
  EC50: 1590 nM

## Cc1ccnc(-n2ccc3nc(COc4ccccc4)cn3c2=O)c1
[1]
  Emax: 64%
[2]
  EC50: 5100 nM

## O=C1N(c2cccc(F)c2)CCc2nc(COc3ccccc3)cn21
[1]
  Emax: 82%
[3]
  metabolised at 0.25 h, 1 µM: 20%
[4]
  metabolised at 0.25 h, 1 µM: 78%
[2]
  EC50: 218 nM

## Cc1cc(N2CCc3nc(COc4ccccc4)cn3C2=O)ccc1F
[1]
  Emax: 91%
[3]
  metabolised at 0.25 h, 1 µM: 10%
[4]
  metabolised at 0.25 h, 1 µM: 37%
[2]
  EC50: 130 nM

## O=C1N(c2ccc(F)cc2)CCc2nc(COc3ccccc3)c(Cl)n21
[5]
  IC50: 132 nM
[6]
  IC50: 133 nM

## O=c1n(-c2ccc(F)cc2)ccc2nc(COc3ccccc3)cn12
[7]
  EC50: > 10000 nM
[1]
  Emax: 83%
[8]
  PPB: 93.1%
[9]
  PPB: 96.4%
[10]
  EC50: > 10000 nM
[11]
  EC50: > 10000 nM
[3]
  metabolised at 0.25 h, 1 µM: 14%
[12]
  EC50: > 10000 nM
[13]
  IC50: 630 nM
[14]
  EC50: > 10000 nM
[4]
  metabolised at 0.25 h, 1 µM: 27%
[15]
  EC50: > 10000 nM
[2]
  EC50: 310 nM

## O=c1n(-c2ccc(F)cc2)ccc2nc(COc3ccc(F)cc3)cn12
[1]
  Emax: 85%
[3]
  metabolised at 0.25 h, 1 µM: 11%
[4]
  metabolised at 0.25 h, 1 µM: 29%
[2]
  EC50: 375 nM

## Cc1cccc(OCc2cn3c(=O)n(-c4ccc(F)cc4)ccc3n2)c1
[1]
  Emax: 30%
[2]
  EC50: 344 nM
